Results from ChEMBL document CHEMBL4020827, “Targeting Multiple Effector Pathways in Pancreatic Ductal Adenocarcinoma with a G-Quadruplex-Binding Small Molecule” (J Med Chem, 2018).

Columns and labels:
PANC-1 [1] = test: Effect on ROBO3 gene expression in human PANC1 cells at 400 nM after 6 hrs by RNA sequence analysis relative to control; format: functional
Summary of the method: (§1)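 RNA-seq: cells seeded overnight in 60 mm plates (PANC-1 0.35 x 10^6, MIA PaCa-2 1.5 x 10^6 cells/well), then exposed to 400 nM compound for 6 or 24 h against untreated controls. Cell lines mycoplasma-free by RNA-capture ELISA and STR-profiled. Differentially expressed genes called at FDR < 0.1.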

PANC-1 [2] = test: Effect on SHC2 gene expression in human PANC1 cells at 400 nM after 24 hrs by RNA sequence analysis relative to control; format: functional; summary of the method: as §1
WI-38 = test: Growth inhibition of human WI38 cells after 96 hrs by SRB assay; format: cell-based; details: WI-38, 96 h
MIA PaCa-2 [3] = test: Effect on GLI4 gene expression in human MIAPaCa2 cells at 400 nM after 6 hrs by RNA sequence analysis relative to control; format: functional
Summary of the method: (§2)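 PANC-1 (0.35 x 10^6) or MIA PaCa-2 (1.5 x 10^6) cells seeded overnight in 60 mm plates, then exposed to 400 nM compound for 6 or 24 h; untreated cells as controls. Cells were mycoplasma-free and STR-certified. Differential expression by RNA-seq, called at FDR < 0.1.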

MIA PaCa-2 [4] = test: Effect on MAPK12 gene expression in human MIAPaCa2 cells at 400 nM after 24 hrs by RNA sequence analysis relative to control; format: functional
MIA PaCa-2 [5] = test: Effect on PAK1 gene expression in human MIAPaCa2 cells at 400 nM after 24 hrs by RNA sequence analysis relative to control; format: functional
MIA PaCa-2 [6] = test: Effect on PAK1 gene expression in human MIAPaCa2 cells at 400 nM after 6 hrs by RNA sequence analysis relative to control; format: functional
PANC-1 [7] = test: Effect on FASN gene expression in human PANC1 cells at 400 nM after 24 hrs by RNA sequence analysis relative to control; format: functional; summary of the method: as §2
[8] = Binding affinity to 5'-FAM/3'-TAMRA labeled human telomeric F21T G-quadruplex DNA by direct fluorescence method
Summary of the method: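 Buffer was 50 mM KCl, 10 mM Tris-HCl, 1 mM EDTA, pH 7.3, 25 °C, quartz cuvette. Quenching of ligand emission at 570 nm tracked; KD from a quadratic quenching fit.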

PANC-1 [9] = test: Effect on GLI4 gene expression in human PANC1 cells at 400 nM after 24 hrs by RNA sequence analysis relative to control; format: functional; summary of the method: as §2
PANC-1 [10] = test: Effect on MAPK9 gene expression in human PANC1 cells at 400 nM after 6 hrs by RNA sequence analysis relative to control; format: functional
PANC-1 [11] = test: Effect on PAK1 gene expression in human PANC1 cells at 400 nM after 24 hrs by RNA sequence analysis relative to control; format: functional
Mus musculus [12] = test: Toxicity in CD-1 nude mouse xenografted with human MIAPaCa2 cells assessed as change in body weight at 15 mg/kg, iv administered twice weekly for 4 weeks measured for 40 days; format: organism-based; details: in vivo, 960 h
MIA PaCa-2 [13] = test: Effect on TEAD4 gene expression in human MIAPaCa2 cells at 400 nM after 24 hrs by RNA sequence analysis relative to control; format: functional; summary of the method: as §1
PANC-1 [14] = test: Effect on mLST8 gene expression in human PANC1 cells at 400 nM after 6 hrs by RNA sequence analysis relative to control; format: functional
PANC-1 [15] = test: Effect on ROBO3 gene expression in human PANC1 cells at 400 nM after 24 hrs by RNA sequence analysis relative to control; format: functional; summary of the method: as §1
PANC-1 [16] = test: Effect on TEAD2 gene expression in human PANC1 cells at 400 nM after 6 hrs by RNA sequence analysis relative to control; format: functional; summary of the method: as §1
PANC-1 [17] = test: Effect on PIK3R2 gene expression in human PANC1 cells at 400 nM after 24 hrs by RNA sequence analysis relative to control; format: functional
MIA PaCa-2 [18] = test: Effect on MAPK9 gene expression in human MIAPaCa2 cells at 400 nM after 6 hrs by RNA sequence analysis relative to control; format: functional
PANC-1 [19] = test: Effect on AKT1 gene expression in human PANC1 cells at 400 nM after 6 hrs by RNA sequence analysis relative to control; format: functional; summary of the method: as §2
PANC-1 [20] = test: Effect on CBFA2T3 gene expression in human PANC1 cells at 400 nM after 24 hrs by RNA sequence analysis relative to control; format: functional; summary of the method: as §2
MIA PaCa-2 [21] = test: Effect on MAPK12 gene expression in human MIAPaCa2 cells at 400 nM after 6 hrs by RNA sequence analysis relative to control; format: functional
Mus musculus [22] = test: Toxicity in CD-1 nude mouse xenografted with human MIAPaCa2 cells assessed as change in tumor ulceration at 15 mg/kg, iv administered twice weekly for 4 weeks measured for 40 days; format: organism-based; details: in vivo, 960 h
MIA PaCa-2 [23] = test: Effect on RPTOR gene expression in human MIAPaCa2 cells at 400 nM after 6 hrs by RNA sequence analysis relative to control; format: functional; summary of the method: as §1
MIA PaCa-2 [24] = test: Effect on PCK2 gene expression in human MIAPaCa2 cells at 400 nM after 6 hrs by RNA sequence analysis relative to control; format: functional
MIA PaCa-2 [25] = test: Effect on PFKFB4 gene expression in human MIAPaCa2 cells at 400 nM after 6 hrs by RNA sequence analysis relative to control; format: functional
[26] = Binding affinity to 5'-FAM/3'-TAMRA labeled HSP90A promoter G-quadruplex DNA (unknown origin) assessed as change in melting temperature at 1 uM by FRET assay
Summary of the method: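 FRET melting of FAM/TAMRA dual-labelled promoter G4 oligonucleotides, 400 nM, annealed at 95 °C for 10 min in 60 mM potassium cacodylate (pH 7.4) then cooled to RT. Ligand at 1 μM in solution with 50 mM K+. Fluorescence (ex 450–495, em 515–545 nm) read every 0.5 °C over 30–100 °C with a 30 sec hold per step. ΔTm from curve fitting; triplicate measurements.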

MIA PaCa-2 [27] = test: Effect on PARD6A gene expression in human MIAPaCa2 cells at 400 nM after 24 hrs by RNA sequence analysis relative to control; format: functional
MIA PaCa-2 [28] = test: Effect on PRDM16 gene expression in human MIAPaCa2 cells at 400 nM after 24 hrs by RNA sequence analysis relative to control; format: functional
Homo sapiens = species on record: Homo sapiens; test: Stabilization of G-quadruplex DNA in human PANC1 cells assessed as induction of DNA damage at G4 site by measuring increase in colocalization of BG4 and 53BP1 foci at 400 nM after 24 hrs by FITC/Cy5/DAPI staining based immunofluorescence assay relative to control; format: cell-based
PANC-1 [29] = test: Effect on PARD6A gene expression in human PANC1 cells at 400 nM after 24 hrs by RNA sequence analysis relative to control; format: functional
MIA PaCa-2 [30] = test: Effect on mLST8 gene expression in human MIAPaCa2 cells at 400 nM after 24 hrs by RNA sequence analysis relative to control; format: functional; summary of the method: as §1
MIA PaCa-2 [31] = test: Effect on PFKL gene expression in human MIAPaCa2 cells at 400 nM after 24 hrs by RNA sequence analysis relative to control; format: functional

O=C1c2ccc3c4c(c(NCCN5CCCC5)cc(c24)C(=O)N1CCCN1CCOCC1)C(=O)N(CCCN1CCOCC1)C3=O
log2FC (PANC-1 [1]): -0.75
log2FC (PANC-1 [2]): -1.47
IC50 (WI-38): 1.19 µM
log2FC (MIA PaCa-2 [3]): -1.71
log2FC (MIA PaCa-2 [4]): -1.23
log2FC (MIA PaCa-2 [5]): -1.13
log2FC (MIA PaCa-2 [6]): -0.59
log2FC (PANC-1 [7]): -0.7
Kd [8]: 0.067 µM
log2FC (PANC-1 [9]): -1.71
log2FC (PANC-1 [10]): -0.28
log2FC (PANC-1 [11]): -1.11
Activity (Mus musculus [12]): Non-Toxic
log2FC (MIA PaCa-2 [13]): -0.31
log2FC (PANC-1 [14]): -0.54
log2FC (PANC-1 [15]): -0.85
log2FC (PANC-1 [16]): -0.22
log2FC (PANC-1 [17]): -0.88
log2FC (MIA PaCa-2 [18]): -0.09
log2FC (PANC-1 [19]): -0.18
log2FC (PANC-1 [20]): -2.25
log2FC (MIA PaCa-2 [21]): -0.47
Activity (Mus musculus [22]): Non-Toxic
log2FC (MIA PaCa-2 [23]): -1.41
log2FC (MIA PaCa-2 [24]): 0.26
log2FC (MIA PaCa-2 [25]): -1.02
ΔTm [26]: 15.7 °C
log2FC (MIA PaCa-2 [27]): -1.4
log2FC (MIA PaCa-2 [28]): -3.39
Activity (Homo sapiens): 50%
log2FC (PANC-1 [29]): -1.41
log2FC (MIA PaCa-2 [30]): -1.28
log2FC (MIA PaCa-2 [31]): -1.18
